Laboratory results: ChEMBL document CHEMBL4049424, “Hydroxypyridinone and 5-Aminolaevulinic Acid Conjugates for Photodynamic Therapy” (J Med Chem, 2017)

tested on: not listed separately; assay: Drug metabolism in human doxorubicin resistant MCF7/R cells assessed as formation of protoporphyrin 9 after 6 hrs by fluorescence spectrometer; type: ADME, cell-based; conditions: mcf7r
Outline: (§1)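 MCF-7R monolayers exposed 6 h at 37 °C to ALA, conjugates or ALA hexyl/octyl esters at 1–100 μM in serum-free medium. PpIX emission at 635 nm (405 nm excitation; spectra 600–750 nm) read in wells. Untreated controls subtracted; mean of triplicates in arbitrary units.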

Row | Compound | Drug metabolism
1 | CCc1c(O)c(=O)ccn1CCCCCCOC(=O)CCC(=O)CN.Cl | Dose-dependent effect
2 | CCc1c(O)c(=O)ccn1CCCCCCCCOC(=O)CCC(=O)CN.Cl.Cl | Dose-dependent effect

tested on: not listed separately; assay: Drug metabolism in human KB cells assessed as formation of protoporphyrin 9 at 50 uM after 2 to 24 hrs by fluorescence spectrometer; type: ADME, cell-based; conditions: not given
Outline: (§2)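 KB monolayers (48 h after seeding ~5×10^4/well) washed, then given prodrug or ALA at 50 μM in serum-free medium at 37 °C. PpIX fluorescence read in wells at 2, 4, 6 and 24 h, excitation 405 nm, emission 635 nm. Untreated wells subtracted for autofluorescence; mean intensity in arbitrary units, triplicate.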

Row | Compound | Drug metabolism
3 | CCc1c(O)c(=O)ccn1CCCCCCCCOC(=O)CCC(=O)CN.Cl.Cl | Metabolite_Detected

tested on: not listed separately; assay: Drug metabolism in human KB cells assessed as protoporphyrin 9 formation at 500 uM preincubated for 1 hr at 4 degC followed by compound washout and subsequent incubation for 4 hrs at 37 degC by fluorescence spectrometer; type: ADME, cell-based; conditions: not given
Outline: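 KB cells exposed 1 h to 500 μM prodrug in clear medium at either 4 °C or 37 °C, plates foil-wrapped. Compound then removed, PBS rinse, fresh medium, both plates 4 h at 37 °C. PpIX read in wells at 405/635 nm after subtracting untreated wells.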

Row | Compound | Drug metabolism
4 | CCc1c(O)c(=O)ccn1CCCCCCOC(=O)CCC(=O)CN.Cl | Metabolite_Detected
5 | CCc1c(O)c(=O)ccn1CCCCCCCCOC(=O)CCC(=O)CN.Cl.Cl | Metabolite_Detected

tested on: not listed separately; assay: Drug metabolism in human MCF7 cells assessed as formation of protoporphyrin 9 at 50 uM after 6 hrs by fluorescence spectrometer; type: ADME, cell-based; conditions: mcf7, 6 h
Outline: (§3)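 MCF-7 or MCF-7R cells incubated 6 h at 37 °C with 50 μM conjugate, or with 50 μM ALA and HPO as a 1:1 mixture, in serum-free medium. PpIX fluorescence read in wells at 405/635 nm, untreated-well values subtracted, triplicate.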

Row | Compound | Drug metabolism
6 | CCc1c(O)c(=O)ccn1CCCCCCOC(=O)CCC(=O)CN.Cl | Metabolite_Detected
7 | CCc1c(O)c(=O)ccn1CCCCCCCCOC(=O)CCC(=O)CN.Cl.Cl | Metabolite_Detected

tested on: not listed separately; assay: Drug metabolism in human KB cells assessed as formation of protoporphyrin 9 at 100 uM after 6 to 24 hrs by fluorescence spectrometer; type: ADME, cell-based; conditions: not given
Outline: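 Time course in KB cells at 37 °C after 100 μM conjugate, ALA, or 1:1 ALA + HPO mixture in serum-free medium. Well PpIX fluorescence read at 405 nm excitation / 635 nm emission, control autofluorescence subtracted, triplicate means.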

Row | Compound | Drug metabolism
8 | CCc1c(O)c(=O)ccn1CCCCCCOC(=O)CCC(=O)CN.Cl | Metabolite_Detected
9 | CCc1c(O)c(=O)ccn1CCCCCCCCOC(=O)CCC(=O)CN.Cl.Cl | Metabolite_Detected

tested on: not listed separately; assay: Drug metabolism in human KB cells assessed as formation of protoporphyrin 9 at 50 uM after 24 hrs by fluorescence spectrometer relative to ALA; type: ADME, cell-based; conditions: not given; outline: as §2

Row | Compound | fold change (FC)
10 | CCc1c(O)c(=O)ccn1CCCCCCCCOC(=O)CCC(=O)CN.Cl.Cl | 8

tested on: KB; assay: Phototoxicity in human KB cells assessed as reduction in cell viability preincubated for 4 hrs followed by irradiation with blue light at 2.5 J/cm2 and subsequent incubation for 18 hrs measured after 24 hrs post treatment by MTT assay; type: functional; conditions: not given
Outline: (§4)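 Cells seeded ~5 × 10^4 per well, grown 48 h, washed with PBS, then 4 h with compound (five concentrations within 1–100 μM, triplicate, three untreated control wells per plate). Irradiated with blue light, peak ~420 nm, 2.5 J/cm². Medium replaced, cells kept a further 18 h. MTT read at A570 24 h after treatment; survival expressed as percentage of control. LD50 taken from two sets of experiments.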

Row | Compound | Activity
11 | CCc1c(O)c(=O)ccn1CCCCCCOC(=O)CCC(=O)CN.Cl | Dose-dependent effect
12 | CCc1c(O)c(=O)ccn1CCCCCCCCOC(=O)CCC(=O)CN.Cl.Cl | Dose-dependent effect

same assay, conditions: light or radiation study, read-out: LD50 (the source's name)

Row | Compound | CC50
13 | CCc1c(O)c(=O)ccn1CCCCCCOC(=O)CCC(=O)CN.Cl | 5.2 µM
14 | CCc1c(O)c(=O)ccn1CCCCCCCCOC(=O)CCC(=O)CN.Cl.Cl | 3.1 µM

tested on: MCF7; assay: Phototoxicity in human MCF7 cells assessed as reduction in cell viability preincubated for 4 hrs followed by irradiation with blue light at 2.5 J/cm2 and subsequent incubation for 18 hrs measured after 24 hrs post treatment by MTT assay; type: functional; conditions: not given; outline: as §4

Row | Compound | Activity
15 | CCc1c(O)c(=O)ccn1CCCCCCOC(=O)CCC(=O)CN.Cl | Dose-dependent effect
16 | CCc1c(O)c(=O)ccn1CCCCCCCCOC(=O)CCC(=O)CN.Cl.Cl | Dose-dependent effect

same assay, conditions: MCF7, light or radiation study, read-out: LD50 (the source's name)

Row | Compound | CC50
17 | CCc1c(O)c(=O)ccn1CCCCCCOC(=O)CCC(=O)CN.Cl | 13.4 µM
18 | CCc1c(O)c(=O)ccn1CCCCCCCCOC(=O)CCC(=O)CN.Cl.Cl | 10.9 µM

tested on: MCF7R; assay: Phototoxicity in human doxorubicin resistant MCF7/R cells assessed as reduction in cell viability preincubated for 4 hrs followed by irradiation with blue light at 2.5 J/cm2 and subsequent incubation for 18 hrs measured after 24 hrs post treatment by MTT assay; type: functional; conditions: not given; outline: as §4

Row | Compound | Activity
19 | CCc1c(O)c(=O)ccn1CCCCCCOC(=O)CCC(=O)CN.Cl | Dose-dependent effect
20 | CCc1c(O)c(=O)ccn1CCCCCCCCOC(=O)CCC(=O)CN.Cl.Cl | Dose-dependent effect

same assay, conditions: light or radiation study, read-out: LD50 (the source's name)

Row | Compound | CC50
21 | CCc1c(O)c(=O)ccn1CCCCCCOC(=O)CCC(=O)CN.Cl | 8.1 µM
22 | CCc1c(O)c(=O)ccn1CCCCCCCCOC(=O)CCC(=O)CN.Cl.Cl | 4.2 µM

tested on: KB; assay: Phototoxicity in human KB cells assessed as cell survival at 10 uM preincubated for 4 hrs followed by irradiation with blue light at 2.5 J/cm2 and subsequent incubation for 18 hrs measured after 24 hrs post treatment by MTT assay relative to control; type: functional; conditions: light or radiation study, read-out: Survival; outline: as §4

Row | Compound | viability at 10 µM
23 | CCc1c(O)c(=O)ccn1CCCCCCCCOC(=O)CCC(=O)CN.Cl.Cl | < 6%

tested on: KB; assay: Dark toxicity against human KB cells at 200 uM preincubated for 4 hrs followed by compound washout measured after 24 hrs by MTT assay; type: cell-based; conditions: not given
Outline: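 Dark toxicity in KB cells: 200 μM compound for 4 h with no light, removed, cells kept 24 h. Viability by MTT (2 h, A570 after DMSO solubilisation), given as % of untreated controls. Triplicate.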

Row | Compound | Activity
24 | CCc1c(O)c(=O)ccn1CCCCCCOC(=O)CCC(=O)CN.Cl | Non-Toxic
25 | CCc1c(O)c(=O)ccn1CCCCCCCCOC(=O)CCC(=O)CN.Cl.Cl | Non-Toxic

tested on: not listed separately; assay: Prodrug conversion in human KB cells assessed as accumulation of ALA at 100 uM after 2 hrs by HPLC-based fluorescence analysis relative to ALA; type: ADME, cell-based; conditions: not given
Outline: (§5)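 KB or MCF-7R cells incubated 2 h with 100 μM ALA or conjugate, then extracted with CelLytic. Lysate ALA derivatised with acetylacetone/ethanol/water (15/45/40) plus 10% formaldehyde at 100 °C for 10 min. Analysed by C18 HPLC with fluorescence detection (excitation 370 nm, emission 460 nm) against spiked-lysate calibration. Normalised per mg protein.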

Row | Compound | fold change (FC)
26 | CCc1c(O)c(=O)ccn1CCCCCCCCOC(=O)CCC(=O)CN.Cl.Cl | 6

tested on: not listed separately; assay: Prodrug conversion in human doxorubicin resistant MCF7/R cells assessed as accumulation of ALA at 100 uM after 2 hrs by HPLC-based fluorescence analysis relative to ALA; type: ADME, cell-based; conditions: mcf7r; outline: as §5

Row | Compound | fold change (FC)
27 | CCc1c(O)c(=O)ccn1CCCCCCCCOC(=O)CCC(=O)CN.Cl.Cl | 6

tested on: not listed separately; assay: Drug metabolism in human KB cells assessed as formation of protoporphyrin 9 preincubated for 2 hrs followed by compound washout measured after 24 hrs by HPLC-based fluorescence analysis; type: ADME, cell-based; conditions: not given
Outline: (§6)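 Cells given ALA or conjugate for 2 h at 37 °C, then fresh medium without compound. At 24 h, lysed in CelLytic (15 min, room temperature), scraped and spun 1800g for 10 min. Supernatant PpIX read by fluorescence at 405/635 nm and normalised per mg protein (BCA). Untreated blanks subtracted.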

Row | Compound | Drug metabolism
28 | CCc1c(O)c(=O)ccn1CCCCCCOC(=O)CCC(=O)CN.Cl | Metabolite_Detected
29 | CCc1c(O)c(=O)ccn1CCCCCCCCOC(=O)CCC(=O)CN.Cl.Cl | Metabolite_Detected

tested on: not listed separately; assay: Drug metabolism in human doxorubicin resistant MCF7/R cells assessed as formation of protoporphyrin 9 preincubated for 2 hrs followed by compound washout measured after 24 hrs by HPLC-based fluorescence analysis; type: ADME, cell-based; conditions: mcf7r; outline: as §6

Row | Compound | Drug metabolism
30 | CCc1c(O)c(=O)ccn1CCCCCCOC(=O)CCC(=O)CN.Cl | Metabolite_Detected
31 | CCc1c(O)c(=O)ccn1CCCCCCCCOC(=O)CCC(=O)CN.Cl.Cl | Metabolite_Detected

tested on: not listed separately; assay: Drug metabolism in human MCF7 cells assessed as formation of protoporphyrin 9 preincubated for 2 hrs followed by compound washout measured after 24 hrs by HPLC-based fluorescence analysis; type: ADME, cell-based; conditions: mcf7, 24 h; outline: as §6

Row | Compound | Drug metabolism
32 | CCc1c(O)c(=O)ccn1CCCCCCOC(=O)CCC(=O)CN.Cl | Metabolite_Detected
33 | CCc1c(O)c(=O)ccn1CCCCCCCCOC(=O)CCC(=O)CN.Cl.Cl | Metabolite_Detected

tested on: not listed separately; assay: Drug metabolism in human doxorubicin resistant MCF7/R cells assessed as formation of protoporphyrin 9 at 1 to 100 uM after 6 hrs by fluorescence spectrometer; type: ADME, cell-based; conditions: mcf7r
Outline: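 Cells seeded ~5 × 10^4 per well and grown 48 h, washed with PBS. Then 6 h at 37 °C with 1–100 μM prodrug in serum-free medium. PpIX fluorescence read with excitation 405 nm and emission 635 nm (scan 600–750 nm, 515 nm long-pass filter). Values are mean intensity in arbitrary units after subtracting no-prodrug control wells. Triplicate.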

Row | Compound | Flu intensity
34 | CCc1c(O)c(=O)ccn1CCCCCCOC(=O)CCC(=O)CN.Cl | 2 to 25 a.u.
35 | CCc1c(O)c(=O)ccn1CCCCCCCCOC(=O)CCC(=O)CN.Cl.Cl | 2 to 25 a.u.

tested on: not listed separately; assay: Drug metabolism in human doxorubicin resistant MCF7/R cells assessed as formation of protoporphyrin 9 at 1 to 100 uM after 6 hrs by fluorescence spectrometer relative to ALA; type: ADME, cell-based; conditions: mcf7r; outline: as §1

Row | Compound | fold change (FC)
36 | CCc1c(O)c(=O)ccn1CCCCCCOC(=O)CCC(=O)CN.Cl | > 15

tested on: not listed separately; assay: Drug metabolism in human doxorubicin resistant MCF7/R cells assessed as formation of protoporphyrin 9 at 50 uM after 6 hrs by fluorescence spectrometer; type: ADME, cell-based; conditions: mcf7r; outline: as §3

Row | Compound | Drug metabolism
37 | CCc1c(O)c(=O)ccn1CCCCCCOC(=O)CCC(=O)CN.Cl | Metabolite_Detected
38 | CCc1c(O)c(=O)ccn1CCCCCCCCOC(=O)CCC(=O)CN.Cl.Cl | Metabolite_Detected

tested on: KB; assay: Dark toxicity against human KB cells assessed as cell survival at 100 uM after 24 hrs by MTT assay; type: cell-based; conditions: not given

Row | Compound | Activity
39 | CCc1c(O)c(=O)ccn1CCCCCCOC(=O)CCC(=O)CN.Cl | Non-Toxic
40 | CCc1c(O)c(=O)ccn1CCCCCCCCOC(=O)CCC(=O)CN.Cl.Cl | Non-Toxic
